Measurements from ChEMBL document CHEMBL1122852, “Imidazo[1,5-d][1,2,4]triazines as potential antiasthma agents” (J Med Chem, 1985).

Organism: Homo sapiens
Assay: Inhibitory activity against histamine release from antigen-challenged, sensitized human basophils
Type: functional
Method in brief: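 Histamine release was induced by antigen challenge of sensitized human basophils in vitro. Compounds were first screened at a single concentration. Those reducing release by more than 50% went on to concentration-response testing to estimate IC50. Values are given with standard error and number of experiments.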

Oc1nncc2cnc(-c3ccccc3)n12
IC50 (Homo sapiens): > 48 µM

C=CCn1ncc2c(C)nc(Cc3ccccc3)n2c1=O
IC50 (Homo sapiens): > 48 µM

Cc1nc(C)n2c(=O)n(C)ncc12
IC50 (Homo sapiens): > 48 µM

CCc1nc(C)c2cnnc(O)n12
IC50 (Homo sapiens): > 48 µM

CCCc1ncn2c(Nc3cc[nH]n3)nncc12
IC50 (Homo sapiens): > 48 µM

CCOC(=O)C(C)Sc1nncc2cncn12 (stereo not given)
IC50 (Homo sapiens): > 48 µM

c1ccc(C(c2ccccc2)N2CCN(c3nncc4cncn34)CC2)cc1
IC50 (Homo sapiens): > 48 µM

Sc1nncc2cnc(-c3cccc(Cl)c3)n12
IC50 (Homo sapiens): > 48 µM

C(=C\CSc1nncc2cncn12)/CSc1nncc2cncn12
IC50 (Homo sapiens): > 48 µM

C=CCn1ncc2c(CC)ncn2c1=O
IC50 (Homo sapiens): > 48 µM

Cc1ncn2c(S)nncc12
IC50 (Homo sapiens): > 48 µM

C=CCSc1nncc2c(CC)ncn12
IC50 (Homo sapiens): > 48 µM

C=CCSc1nncc2c(C)nc(-c3ccccc3)n12
IC50 (Homo sapiens): > 48 µM

CSc1nnc(-c2ccccc2)c2cncn12
IC50 (Homo sapiens): > 48 µM

CNc1nncc2c(C)ncn12
IC50 (Homo sapiens): > 48 µM

CCn1ncc2c(C)nc(C(C)C)n2c1=O
IC50 (Homo sapiens): > 48 µM

Sc1nncc2cnc(-c3ccccc3)n12
IC50 (Homo sapiens): > 48 µM

c1ncn2c1C(NC1CCCC1)NN=C2NC1CCCC1 (stereo not given)
IC50 (Homo sapiens): > 48 µM

CCCc1nc(C)c2cnnc(SC)n12
IC50 (Homo sapiens): > 48 µM

Oc1nncc2cnc(Cc3ccccc3)n12
IC50 (Homo sapiens): > 48 µM

C=CCn1ncc2cnc(Cc3ccccc3)n2c1=O
IC50 (Homo sapiens): > 48 µM

CCOC(=O)Cn1ncc2cnc(COC)n2c1=O
IC50 (Homo sapiens): > 48 µM

CCCc1nc(C)c2cnn(CC(O)CO)c(=O)n12 (stereo not given)
IC50 (Homo sapiens): > 48 µM

CCCc1ncc2c(C)nnc(SC)n12
IC50 (Homo sapiens): > 48 µM

C=CCSc1nncc2cnc(COC)n12
IC50 (Homo sapiens): 79 µM

c1ncn2c(NC34CC5CC(CC(C5)C3)C4)nncc12
IC50 (Homo sapiens): > 48 µM

CCCc1ncc2cnnc(S)n12
IC50 (Homo sapiens): > 48 µM

CCc1nc(C)c2c(-c3ccccc3)nnc(SC)n12
IC50 (Homo sapiens): > 48 µM

C=CCSc1nncc2cnc(CCC)n12
IC50 (Homo sapiens): > 48 µM

CCc1nc(C)c2c(-c3ccccc3)nnc(O)n12
IC50 (Homo sapiens): > 48 µM

COCc1nc(C)c2cnnc(S)n12
IC50 (Homo sapiens): > 48 µM

CCCc1ncc2cnnc(O)n12
IC50 (Homo sapiens): > 48 µM

CC(C)(C)c1nc(Br)c2cnnc(O)n12
IC50 (Homo sapiens): 19 µM

CC(C)c1ncn2c(S)nncc12
IC50 (Homo sapiens): > 48 µM

C=CCn1ncc2c(Br)nc(CCC)n2c1=O
IC50 (Homo sapiens): > 48 µM

C=CCn1nc(C)c2c(C)nc(CCC)n2c1=O
IC50: > 48 µM
IC50 (Homo sapiens): 69 µM

CCCc1nc(C)c2c(CC)nnc(S)n12
IC50 (Homo sapiens): > 48 µM

COCc1ncc2cnnc(S)n12
IC50 (Homo sapiens): > 48 µM

CCCc1nnc(O)n2c(C)ncc12
IC50 (Homo sapiens): > 48 µM

CCOC(=O)/C=C/CSc1nncc2cncn12
IC50 (Homo sapiens): > 48 µM

C=C=Cn1nc(C)c2c(C)nc(CCC)n2c1=O
IC50 (Homo sapiens): > 48 µM

CSc1nncc2cnc(C)n12
IC50 (Homo sapiens): > 48 µM

CSc1nncc2c(C)nc(C)n12
IC50 (Homo sapiens): > 48 µM

CCCc1nc(C)c2cnnc(SCC(=O)OCC)n12
IC50 (Homo sapiens): > 48 µM

c1ccc(-c2cn[nH]c2Nc2nncc3cncn23)cc1
IC50 (Homo sapiens): 10 µM

COCc1nc(Br)c2c(Br)nnc(O)n12
IC50 (Homo sapiens): > 48 µM

C=CCn1ncc2c(Br)nc(Cc3ccccc3)n2c1=O
IC50 (Homo sapiens): > 48 µM

CCCc1nc(C)c2c(C3CC3)nnc(O)n12
IC50 (Homo sapiens): > 48 µM

CSc1nncc2c(C)ncn12
IC50 (Homo sapiens): > 48 µM

CCn1ncc2cncn2c1=S
IC50 (Homo sapiens): > 48 µM

CCOC(=O)CSc1nncc2cnc(C)n12
IC50 (Homo sapiens): 52 µM

CSc1nncc2c(C(C)C)ncn12
IC50 (Homo sapiens): > 48 µM

Cc1nc(C)n2c(O)nncc12
IC50 (Homo sapiens): > 48 µM

CCCc1nc(C)c2cnn(C)c(=O)n12
IC50 (Homo sapiens): 20 µM

CCCc1nc(C)c2c(C)nn(CCC)c(=O)n12
IC50 (Homo sapiens): > 48 µM

CCc1ncn2c(S)nncc12
IC50 (Homo sapiens): > 48 µM

Cc1ncn2c(NN)nncc12
IC50 (Homo sapiens): > 48 µM

CCCc1nc(Br)c2cnnc(O)n12
IC50 (Homo sapiens): > 48 µM

CCCc1ncn2c(O)nncc12
IC50 (Homo sapiens): > 48 µM

CCCc1nc(C)c2cnn(CC3CC3)c(=O)n12
IC50 (Homo sapiens): > 48 µM

Cc1ncn2c(Nc3cccs3)nncc12
IC50 (Homo sapiens): > 48 µM

CCCc1nc(C)n2c(O)nncc12
IC50 (Homo sapiens): > 48 µM

C=CCSc1nncc2c(C)nc(C)n12
IC50 (Homo sapiens): 59 µM

CCc1nnc(O)n2c(C(C)(C)C)nc(C)c12
IC50 (Homo sapiens): 26 µM

CCCc1nc(C)c2c(C)nn(CC(=O)O)c(=O)n12
IC50 (Homo sapiens): > 48 µM

C=CCSc1nncc2cnc(C)n12
IC50 (Homo sapiens): 61 µM

CCc1nc(C)c2cnnc(SC)n12
IC50 (Homo sapiens): > 48 µM

CCCc1nnc(O)n2c(C)nc(C)c12
IC50 (Homo sapiens): > 48 µM

CCCOc1ccccc1-c1ncc2cnnc(O)n12
IC50 (Homo sapiens): > 48 µM

CCCc1nc(C)c2c(CC)nnc(SC)n12
IC50 (Homo sapiens): > 48 µM

CCCc1nc(C)c2c(C)nn(CC)c(=O)n12
IC50 (Homo sapiens): > 48 µM

CCCc1nn(C)c(=O)n2c(CCC)nc(C)c12
IC50 (Homo sapiens): 18 µM

CCOC(=O)CSc1nncc2c(C)nc(C)n12
IC50 (Homo sapiens): > 48 µM

CCCc1nc(C)c2c(C(C)C)nnc(SC)n12
IC50 (Homo sapiens): > 48 µM

CCCc1nc(C)c2cnn(CC(=O)OCC)c(=O)n12
IC50 (Homo sapiens): > 48 µM

CNc1nncc2cncn12
IC50 (Homo sapiens): > 48 µM

Cc1nc(C(C)(C)C)n2c(O)nncc12
IC50 (Homo sapiens): 31 µM

CCCc1nc(C)c2c(-c3ccccc3)nnc(SC)n12
IC50 (Homo sapiens): > 48 µM

Cc1ncn2c(O)nncc12
IC50 (Homo sapiens): > 48 µM

C=CCn1ncc2c(CC)ncn2c1=S
IC50 (Homo sapiens): > 48 µM

CCOC(=O)/C(=C(\O)OCC)c1nncc2cncn12
IC50 (Homo sapiens): > 48 µM

CCCc1nnc(S)n2c(CCC)nc(C)c12
IC50 (Homo sapiens): > 48 µM

CCOC(=O)Cn1ncc2c(C)ncn2c1=O
IC50 (Homo sapiens): > 48 µM

CCCc1nc(C)c2c(C(C)C)nnc(O)n12
IC50 (Homo sapiens): > 48 µM

Cc1nnc(S)n2c(C)nc(C)c12
IC50 (Homo sapiens): > 48 µM

CCCc1nc(C)c2c(C)nn(CC(=O)OCC)c(=O)n12
IC50 (Homo sapiens): > 48 µM

CCCc1nc(C)c2cnnc(S)n12
IC50 (Homo sapiens): 10 µM

CCCc1ncn2c(SC)nncc12
IC50 (Homo sapiens): > 48 µM

CSc1nnc(-c2ccccc2)c2c(C)nc(C(C)C)n12
IC50 (Homo sapiens): > 48 µM

C=CCn1nc(Br)c2c(Br)nc(CCC)n2c1=O
IC50 (Homo sapiens): > 48 µM

Cc1ncc2cnnc(S)n12
IC50 (Homo sapiens): > 48 µM

Oc1nnc(Br)c2c(Br)nc(Br)n12
IC50 (Homo sapiens): 27 µM

Oc1nncc2cncn12
IC50 (Homo sapiens): > 48 µM

C=CCn1ncc2c(C)nc(C(C)C)n2c1=O
IC50 (Homo sapiens): > 48 µM

C=CCn1ncc2c(C)nc(CC)n2c1=O
IC50 (Homo sapiens): > 48 µM

Cc1ncn2c(NCc3ccco3)nncc12
IC50 (Homo sapiens): > 48 µM

C=CCn1ncc2cnc(-c3ccc(OC)cc3)n2c1=O
IC50 (Homo sapiens): > 48 µM

CC(C)c1ncn2c(O)nncc12
IC50 (Homo sapiens): > 48 µM

CCc1nc(C)c2cnnc(S)n12
IC50 (Homo sapiens): > 48 µM

CCCc1nc(Br)c2c(Br)nnc(O)n12
IC50 (Homo sapiens): 48 µM

Cc1nc(C(C)C)n2c(S)nncc12
IC50 (Homo sapiens): > 48 µM

CSc1nnc(C)c2c(C)nc(C)n12
IC50 (Homo sapiens): > 48 µM

C=CCn1ncc2cnc(C)n2c1=O
IC50 (Homo sapiens): > 48 µM

CCCc1nc(C)c2c(C)nn(Cc3ccccc3)c(=O)n12
IC50 (Homo sapiens): > 48 µM

O=C(CSc1nncc2cncn12)c1ccccc1
IC50 (Homo sapiens): > 48 µM

COc1ccc(-c2ncc3cnnc(O)n23)cc1
IC50 (Homo sapiens): > 48 µM

Cc1ncc2cnnc(O)n12
IC50 (Homo sapiens): > 48 µM

CCCC1NN=C(SC)n2c1cnc2C (stereo not given)
IC50 (Homo sapiens): > 48 µM

C=CCn1ncc2cnc(C)n2c1=S
IC50 (Homo sapiens): > 48 µM

CSc1nncc2c(C)nc(C(C)C)n12
IC50 (Homo sapiens): > 48 µM

CCCc1nc(C)c2c(C)nn(CC(O)CO)c(=O)n12 (stereo not given)
IC50 (Homo sapiens): > 48 µM

c1ccc(CNc2nncc3cncn23)cc1
IC50 (Homo sapiens): > 48 µM

c1ncn2c(N3CCCCC3)nncc12
IC50 (Homo sapiens): > 48 µM

c1coc(CNc2nncc3cncn23)c1
IC50 (Homo sapiens): > 48 µM

C=CCn1ncc2cnc(COC)n2c1=O
IC50 (Homo sapiens): > 48 µM

CN(C)CCNc1nncc2cncn12
IC50 (Homo sapiens): > 48 µM

COCc1ncc2n1C(NCCN(C)C)NN=C2NCCN(C)C (stereo not given)
IC50 (Homo sapiens): > 48 µM

CCCc1nc(C)c2cnnc(O)n12
IC50 (Homo sapiens): 56.8 µM

Cc1nnc(S)n2cncc12
IC50 (Homo sapiens): > 48 µM

CCOC(=O)CSc1nncc2c(C)ncn12
IC50 (Homo sapiens): > 48 µM

Cc1nc(C(C)C)n2c(O)nnc(-c3ccccc3)c12
IC50 (Homo sapiens): > 48 µM

COCc1ncc2cnnc(O)n12
IC50 (Homo sapiens): > 48 µM

Cn1ncc2cnc(Cc3ccccc3)n2c1=O
IC50 (Homo sapiens): > 48 µM

CCCc1ncn2c(S)nncc12
IC50 (Homo sapiens): > 48 µM

Oc1nnc(-c2ccccc2)c2cncn12
IC50 (Homo sapiens): 19 µM

Cc1ncn2c(N(C)C)nncc12
IC50 (Homo sapiens): > 48 µM

c1nc(Nc2nncc3cncn23)n[nH]1
IC50 (Homo sapiens): 46 µM

CCCc1nc(C)c2n1C(SC)=NNC2c1ccccc1 (stereo not given)
IC50 (Homo sapiens): > 48 µM

COCc1nc(Br)c2cnnc(O)n12
IC50 (Homo sapiens): > 48 µM

C=CCn1ncc2cncn2c1=O
IC50 (Homo sapiens): > 48 µM

CCCc1nc(C)c2c(C)nnc(SC)n12
IC50 (Homo sapiens): > 48 µM

c1ncn2c(NC3CCCC3)nncc12
IC50 (Homo sapiens): > 48 µM

CN1CCN(c2nncc3cncn23)CC1
IC50 (Homo sapiens): > 48 µM

Cc1nc(C)n2c(S)nncc12
IC50 (Homo sapiens): > 48 µM

C=CCn1ncc2c(CCC)ncn2c1=O
IC50 (Homo sapiens): > 48 µM

CCCc1ncc2c(C)nnc(S)n12
IC50 (Homo sapiens): > 48 µM

CCCc1nc(C)c2cnn(C/C=C/C(=O)OCC)c(=O)n12
IC50 (Homo sapiens): > 48 µM

CCO/C(O)=C\c1nncc2cncn12
IC50 (Homo sapiens): > 48 µM

COCc1ncc2cnnc(SC)n12
IC50 (Homo sapiens): > 48 µM

CCCc1nc(C)c2c(C)nn(C)c(=O)n12
IC50 (Homo sapiens): > 48 µM

CCc1nnc(S)n2c(C(C)CC)nc(C)c12 (stereo not given)
IC50 (Homo sapiens): > 48 µM

C=CCn1ncc2c(C)nc(C)n2c1=O
IC50 (Homo sapiens): 73 µM

CCc1nnc(O)n2c(C)nc(C)c12
IC50 (Homo sapiens): > 48 µM

CCCc1ncc2cnnc(SC)n12
IC50 (Homo sapiens): > 48 µM

CCc1nnc(O)n2c(CC)nc(C)c12
IC50 (Homo sapiens): 24 µM

CC(=O)N(C1=NNCC1)c1nncc2c(C)ncn12
IC50 (Homo sapiens): > 48 µM

CCOC(=O)CSc1nncc2cncn12
IC50 (Homo sapiens): > 48 µM

CCCc1nc(C)c2c(-c3ccccc3)nnc(O)n12
IC50 (Homo sapiens): > 48 µM

CCc1nnc(O)n2c(C(C)CC)nc(C)c12 (stereo not given)
IC50 (Homo sapiens): 45 µM

CCOC(=O)Cn1ncc2cncn2c1=O
IC50 (Homo sapiens): > 48 µM

COCc1nc(C)c2c(C)nnc(O)n12
IC50 (Homo sapiens): > 48 µM

C=CCSc1nncc2cnc(-c3ccccc3)n12
IC50 (Homo sapiens): > 48 µM

CCCCc1nnc(O)n2c(CCC)nc(C)c12
IC50 (Homo sapiens): > 48 µM

CCCc1nc(C)c2c(-c3ccccc3)nnc(Nc3cc[nH]n3)n12
IC50 (Homo sapiens): > 48 µM

Cc1nc(Cc2ccccc2)n2c(O)nncc12
IC50 (Homo sapiens): > 48 µM

Cc1ncn2c(Nc3cccnc3)nncc12
IC50 (Homo sapiens): > 48 µM

C=CCn1ncc2c(C)nc(C(C)(C)C)n2c1=O
IC50 (Homo sapiens): > 48 µM

O/C(=C/c1nncc2cncn12)c1ccccc1
IC50 (Homo sapiens): 38 µM

CCc1ncn2c(O)nncc12
IC50 (Homo sapiens): > 48 µM
